16 compounds from ChEMBL document CHEMBL1126057, “Highly water-soluble lipophilic prodrugs of the anti-HIV nucleoside analogue 2',3'-dideoxycytidine and its 3'-fluoro derivative” (J Med Chem, 1992) can be followed below.

In brackets after ≈: the same amount, converted by molar mass.

Data set [1] in a line: Partition coefficient (P). To be noted: octanol/water.
The nature of data set [2]: Half-life in potassium phosphate buffered saline(PBS) at 37 degree C. It counts as ADME. The gist of the method:
(§1)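 Prodrug at 5 × 10^-5 M in PBS, pH 7.4, incubated at 37 °C. A317 read at regular intervals. Pseudo-first-order rate constant taken from the slope of ln(absorbance) vs time, then converted to t1/2.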

Data set [3] can be described thus: The compound was tested for the antiviral activity against Rauscher murine leukemia virus. To be noted: Mus musculus; read-out: ED50 (the source's name). It counts as functional. Put shortly:
(§2)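 UV-XC plaque reduction assay for Rauscher murine leukemia virus in SC-1 cells in culture, in vitro. Value is the concentration (µM) producing 50% antiviral effect.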

Data set [4] can be described thus: pKa value of the compound. It is filed as physicochemical. Put shortly:
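pKa determined by UV spectroscopy at room temperature.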

Data set [5] in a line: Water solubility of the compound. It is filed as ADME. To be noted: read-out: S. Put shortly: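 Solubility in double-distilled water at room temperature, in mg/mL.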
A short description of data set [6]: The compound was tested for the cytotoxicity against Rauscher murine leukemia virus. It counts as functional, Mus musculus. The gist of the method: (§3)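 Cytotoxicity in the same cell cultures as the antiviral assays, measured as 50% growth inhibition by tetrazolium dye assay. Value is the concentration (µM) producing 50% cytotoxicity.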
The nature of data set [7]: Half-life in 1N HCl at 37 degree C. It is filed as ADME. The gist of the method: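 Diisopropylamino prodrugs at 5 × 10^-5 M in 1 N HCl at 37 °C. Absorbance at 317 nm recorded at regular intervals. ln(absorbance) vs time plotted; slope gives the pseudo-first-order hydrolysis rate constant, from which t1/2 was calculated.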
In data set [8] the test system is CCRF-CEM. The data set is described as follows: The compound was tested for the cytotoxicity against HIV from CEM-IW human lymphocyte. It counts as functional, cell-based. Put shortly: as §3
Data set [9] can be described thus: Half-life in 90% serum solution at 37 degree C. It counts as ADME, cell-free. The gist of the method: (§4)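 Diisopropylamino prodrugs diluted from 10^-2 M stock into human serum, made up with buffer to 10% or 20% serum, or mixed with serum to 90% serum. Incubated at 37 °C; 50-µL aliquots withdrawn at intervals, diluted with buffer, A317 read. Half-life taken from the pseudo-first-order rate constant, i.e. the slope of ln(absorbance) vs time.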

The nature of data set [10]: Half-life in 10% serum solution at 37 degree C. It is filed as ADME, cell-free. The gist of the method: as §4
The nature of data set [11]: Half-life in potassium phosphate buffered saline (PBS) at 37 degree C(0% serum solution). It counts as ADME. The gist of the method: as §1
Data set [12] can be described thus: Half-life in 20% serum solution at 37 degree C. It counts as ADME, cell-free. The gist of the method:
as §4

The subject of data set [13] is CCRF-CEM. Kind of data set: The compound was tested for the antiviral activity against HIV from CEM-IW human lymphocyte,. To be noted: read-out: ED50 (the source's name). It counts as functional. The gist of the method:
(§5)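 CEM-IW human lymphocytes in culture; reduction of HIV cytopathic effect. Value is the concentration (µM) producing 50% antiviral effect.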

Data set [14] has as its system CCRF-CEM. The data set is described as follows: The compound was tested for the antiviral activity against HIV from CEM-IW human lymphocyte. It counts as functional. To be noted: read-out: ED50 (the source's name). The gist of the method: as §5
Data set [15] in a line: The compound was tested for the cytotoxicity in SC-1 cells. To be noted: Mus musculus.
The nature of data set [16]: The compound was tested for the antiviral activity against Rauscher murine leukemia virus in SC-1 cells. It is filed as functional. To be noted: Mus musculus, read-out: ED50 (the source's name). Put shortly: as §2
A short description of data set [17]: Half-life in potassium phosphate buffered saline (PBS) at 37 degree C. It is filed as ADME. Put shortly:
as §1

What is called half-life is how long it takes for the measured level to halve. A low value points to fast loss. `CCN(/C=N\c1ccn(C2CC(F)C(CO)O2)c(=O)n1)CC` (stereo unspecified) showed a P in data set [1] of 0.227. Besides, the half-life in data set [2] amounted to 610 min.
`CCCN(/C=N\c1ccn(C2CC(F)C(CO)O2)c(=O)n1)CCC` (stereo unspecified) gave a half-life in data set [2] of 935 min.
In the case of `O=c1nc(/N=C\N2CCOCC2)ccn1C1CCC(CO)O1` (stereo unspecified), the P in data set [1] was -0.967. Moreover, the half-life in data set [2] was 235 min.
On the same counts, the results for `CCCN(/C=N\c1ccn(C2CCC(CO)O2)c(=O)n1)CCC` (stereo unspecified) are 0.948 and 788 min.
`O=c1nc(/N=C\N2CCCC2)ccn1C1CCC(CO)O1` (stereo unspecified) registered a P in data set [1] of -0.467. In addition, the half-life in data set [2] was 128 min.
Turning to `O=c1nc(/N=C\N2CCCCC2)ccn1C1CCC(CO)O1` (stereo unspecified), the P in [1] is 0.057. The half-life in [2] was 384 min.
A word on the pKa: it is the pH at which an ionisable group is half protonated. Read a low pKa as a stronger acid or weaker base. A word on the IC50: it is the concentration that gives 50% inhibition. Turning to `Nc1ccn([C@H]2CC[C@@H](CO)O2)c(=O)n1` [ZALCITABINE], the EC50 in data set [3] worked out at 2.2 µM. In data set [4], this compound had a pKa of 4.42. In [5], the solubility worked out at 78 mg/mL (≈ 369 mM). The compound further gave an IC50 in data set [6] greater than 1 mM.
Take `CC(C)N(/C=N\c1ccn(C2CCC(CO)O2)c(=O)n1)C(C)C` (stereo unspecified): the half-life was 234 min in data set [7]; 2.73 days in data set [9]; 2840 min in [10]; 2850 min in [11]; 2.13 days in data set [12]. In addition, the EC50 in data set [3] amounted to 20.6 µM; in [13] it was 65 nM. The IC50 is greater than 200 µM in data set [8] and greater than 1 mM in data set [6]. Also, in [4], the pKa turned out to be 5.28. The solubility in data set [5] is greater than 300 mg/mL. This compound also displayed a P in data set [1] of 0.724.
Turning to `CN(C)/C=N\c1ccn(C2CC(F)C(CO)O2)c(=O)n1` (stereo unspecified), the IC50 was greater than 200 µM in data set [8] and greater than 1 mM in data set [15]. Moreover, the values for the EC50 in data set [14] and in [16] were 230 nM and 214 µM, respectively. The P in data set [1] was -0.64. In addition, the half-life in data set [2] is 280 min.
On to `CCN(/C=N\c1ccn(C2CCC(CO)O2)c(=O)n1)CC` (stereo unspecified), for which the P in data set [1] was -0.059. In data set [2], this compound had a half-life of 520 min.
In [1], `O=c1nc(/N=C\N2CCOCC2)ccn1C1CC(F)C(CO)O1` (stereo unspecified) had a P of -0.676. Also, the half-life in data set [2] is 224 min.
Turning to `O=c1nc(/N=C\N2CCCCC2)ccn1C1CC(F)C(CO)O1` (stereo unspecified), in [1], the P amounted to 0.358. The same compound gave a half-life in [2] of 378 min.
On to `Nc1ccn(C2CC(F)C(CO)O2)c(=O)n1` (stereo unspecified), for which the EC50 in [3] came to 158 µM; in [13], 160 nM. Besides, the results for the IC50 in data set [8] and in [6] were greater than 3200 µM and greater than 1 mM, respectively. In [4], this compound displayed a pKa of 4.22. Besides, the solubility in [5] was 15 mg/mL (≈ 65.4 mM). Moreover, the P in [1] is -0.893.
Regarding `CN(C)/C=N\c1ccn(C2CCC(CO)O2)c(=O)n1` (stereo unspecified), in data set [1], the P is -0.951. This compound had a half-life in [17] of 228 min.
Compound `O=c1nc(/N=C\N2CCCC2)ccn1C1CC(F)C(CO)O1` (stereo unspecified) showed a P in [1] of -0.162. The half-life in data set [2] was 154 min.
Take `CC(C)N(/C=N\c1ccn(C2CC(F)C(CO)O2)c(=O)n1)C(C)C` (stereo unspecified): the half-life was 348 min in data set [7]; 3.61 days in data set [9]; 3140 min in data set [10]; 3130 min in [2]; 2.35 days in data set [12]. In addition, the IC50 in data set [8] is greater than 200 µM; in [15], greater than 1 mM. In [4], this compound registered a pKa of 5.13. For the same compound, the solubility in data set [5] is 25 mg/mL (≈ 73.4 mM). Also, the values for the EC50 in [16] and in data set [13] were 518 µM and 675 nM, respectively.
